For 30 molecules, IC50 and inhibition results are on record in PubChem BioAssay AID624163 (Southern Research Specialized Biocontainment Screening …, 2012).

SMILES strings stand for the structures. Calls of active or inactive are those of the source.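 The calls were made as follows: active = inhibition of 30% or more at any tested concentration; inactive = the rest.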

Sequence of Aminopeptidase N (Plasmodium falciparum (isolate 3D7)) (O96935 whole entry, looked up): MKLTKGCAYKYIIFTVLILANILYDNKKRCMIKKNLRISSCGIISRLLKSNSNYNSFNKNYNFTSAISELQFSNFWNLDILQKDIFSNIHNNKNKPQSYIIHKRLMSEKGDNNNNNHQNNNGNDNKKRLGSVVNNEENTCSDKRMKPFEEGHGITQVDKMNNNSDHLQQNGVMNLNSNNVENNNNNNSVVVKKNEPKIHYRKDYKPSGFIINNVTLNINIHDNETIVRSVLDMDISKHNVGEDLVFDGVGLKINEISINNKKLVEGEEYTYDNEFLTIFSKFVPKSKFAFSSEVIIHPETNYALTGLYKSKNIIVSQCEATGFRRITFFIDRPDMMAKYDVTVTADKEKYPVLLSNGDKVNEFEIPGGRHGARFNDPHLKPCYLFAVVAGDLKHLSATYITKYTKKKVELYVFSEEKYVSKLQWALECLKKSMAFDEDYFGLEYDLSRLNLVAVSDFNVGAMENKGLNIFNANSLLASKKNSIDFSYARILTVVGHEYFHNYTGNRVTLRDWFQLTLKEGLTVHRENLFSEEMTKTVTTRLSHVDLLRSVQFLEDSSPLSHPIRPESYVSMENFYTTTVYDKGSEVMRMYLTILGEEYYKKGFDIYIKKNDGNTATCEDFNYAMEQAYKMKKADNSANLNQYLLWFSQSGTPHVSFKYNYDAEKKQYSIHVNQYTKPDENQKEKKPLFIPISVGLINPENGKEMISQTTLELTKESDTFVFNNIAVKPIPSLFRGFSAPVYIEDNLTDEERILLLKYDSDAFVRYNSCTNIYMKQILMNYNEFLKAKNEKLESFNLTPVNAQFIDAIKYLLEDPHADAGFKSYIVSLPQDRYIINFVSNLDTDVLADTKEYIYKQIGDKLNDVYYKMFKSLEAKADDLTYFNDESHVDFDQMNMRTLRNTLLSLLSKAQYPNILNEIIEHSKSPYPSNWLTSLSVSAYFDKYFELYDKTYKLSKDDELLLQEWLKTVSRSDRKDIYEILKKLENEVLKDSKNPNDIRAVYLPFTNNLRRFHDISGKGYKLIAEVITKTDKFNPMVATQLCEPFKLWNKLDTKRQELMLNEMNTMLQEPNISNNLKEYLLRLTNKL

The first assay deals with Aminopeptidase N (Plasmodium falciparum (isolate 3D7)) (UniProt O96935). Put plainly: PFM1AAP inhibitors, dose response, biochemical, QFRET, fluorogenic H-Leu-NHMec substrate, set 3 (AID 624163). As to conditions: purified rPFM1AAP, H-Leu-NHMec fluorogenic substrate cleavage. The method in brief:
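test system = purified recombinant Plasmodium falciparum M1 alanyl aminopeptidase (rPfM1AAP) | quantity = enzyme 5 µg/mL | also added = fluorogenic substrate H-Leu-NHMec at 0.1 mM final | timing = 90 min reaction, room temperature | signal = fluorescence ex 370/em 460 nm | read-out basis = % inhibition and IC50 from 4-parameter fit | control set = wells without enzyme as background control | repeats = triplicate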
As to `O=C(NCc1cccc(F)c1)C1CCN(S(=O)(=O)c2ccc(Br)s2)CC1`, the half-inhibitory concentration (IC50) was 2.18 µM.

On to `O=C(NCc1ccccc1F)C1CCN(S(=O)(=O)c2ccc(Cl)s2)CC1`, for which the IC50 is 3.97 µM.

Take `O=C(NCc1ccc2c(c1)OCO2)C1CCN(S(=O)(=O)c2ccc(Cl)s2)CC1`: the 50% inhibitory concentration (IC50) was 2.83 µM.

In the case of `O=C(NCc1ccc(F)cc1)C1CCN(S(=O)(=O)c2ccc(Br)s2)CC1`, the IC50 is 3.95 µM.

For `O=C(NCc1cccc(F)c1)C1CCN(S(=O)(=O)c2sccc2Br)CC1`, the 50% inhibitory concentration (IC50) was 29.8 µM.

For the molecule `O=C(NCc1ccccc1F)C1CCN(S(=O)(=O)c2sccc2Br)CC1`, the half-inhibitory concentration (IC50) was 33.7 µM.

Take `O=C(NCc1cccc(F)c1)C1CCN(S(=O)(=O)c2ccc(Cl)s2)CC1`: the IC50 was 3.98 µM.

`O=C(NCc1ccc(F)cc1)C1CCN(S(=O)(=O)c2ccc(Cl)s2)CC1`: the half-maximal inhibitory concentration (IC50) is 6.48 µM.

For the molecule `O=C(NCc1ccc(F)cc1)C1CCN(S(=O)(=O)c2sccc2Br)CC1`, the concentration for half-maximal inhibition (IC50) is 69.2 µM.

In the case of `O=C(NCc1cccc(F)c1)C1CCN(S(=O)(=O)c2ccc(Br)cc2)CC1`, the IC50 is 11.2 µM.

`O=C(NCc1ccc2c(c1)OCO2)C1CCN(S(=O)(=O)c2ccc(Br)s2)CC1`: the IC50 was 1.22 µM.

Consider `O=C(NCc1ccccc1F)C1CCN(S(=O)(=O)c2ccc(Br)s2)CC1`, for which the IC50 was 2.53 µM.

For `O=C(NCc1ccc2c(c1)OCO2)C1CCN(S(=O)(=O)c2sccc2Br)CC1`, the IC50 is 34.3 µM.

Regarding `O=C(NCc1ccccc1F)C1CCN(S(=O)(=O)c2ccc(Br)cc2)CC1`, the IC50 is 12.7 µM.

With `O=C(NCc1ccc2c(c1)OCO2)C1CCN(S(=O)(=O)c2ccc(Br)cc2)CC1`, the IC50 was 7.44 µM.

In the case of `O=C(NCc1ccc(F)cc1)C1CCN(S(=O)(=O)c2ccc(Br)cc2)CC1`, the concentration for half-maximal inhibition (IC50) was 28 µM.

The assay is the same for the next values; noted with them: purified rPFM1AAP, H-Leu-NHMec fluorogenic substrate cleavage; at 100 µM (top of the series).
On to `O=C(NCCc1ccc2c(c1)OCO2)C1CCN(S(=O)(=O)c2ccc(Br)s2)CC1`, for which the inhibition entry was “inactive”.

As for `O=C(NCc1cccc(F)c1)C1CCN(S(=O)(=O)c2cc(Br)c(Br)s2)CC1`, the inhibition entry was “inactive”.

Regarding `O=C(Nc1ccc2c(c1)OCO2)C1CCN(S(=O)(=O)c2ccc(Br)s2)CC1`, the inhibition entry is “inactive”.

As for `O=C(NCCc1ccc2c(c1)OCO2)C1CCN(S(=O)(=O)c2ccc(Br)cc2)CC1`, the inhibition entry was “inactive”.

Take `O=C(NCc1ccccc1F)C1CCN(S(=O)(=O)c2cc(Br)c(Br)s2)CC1`: the inhibition result is “inactive”.

For the molecule `O=C(NCCc1ccc2c(c1)OCO2)C1CCN(S(=O)(=O)c2sccc2Br)CC1`, the inhibition entry was “inactive”.

As to `O=C(Nc1ccc2c(c1)OCO2)C1CCN(S(=O)(=O)c2ccc(Br)cc2)CC1`, the inhibition result is “inactive”.

Consider `O=C(NCCc1ccc2c(c1)OCO2)C1CCN(S(=O)(=O)c2cc(Br)c(Br)s2)CC1`, for which the inhibition entry is “inactive”.

On to `O=C(Nc1ccc2c(c1)OCO2)C1CCN(S(=O)(=O)c2sccc2Br)CC1`, for which the inhibition entry was “inactive”.

On to `O=C(NCCc1ccc2c(c1)OCO2)C1CCN(S(=O)(=O)c2ccc(Cl)s2)CC1`, for which the inhibition result was “inactive”.

Turning to `O=C(NCc1ccc2c(c1)OCO2)C1CCN(S(=O)(=O)c2cc(Br)c(Br)s2)CC1`, the inhibition entry is “inactive”.

In the case of `O=C(Nc1ccc2c(c1)OCO2)C1CCN(S(=O)(=O)c2cc(Br)c(Br)s2)CC1`, the inhibition entry is “inactive”.

In the case of `O=C(NCc1ccc(F)cc1)C1CCN(S(=O)(=O)c2cc(Br)c(Br)s2)CC1`, the inhibition entry is “inactive”.

Turning to `O=C(Nc1ccc2c(c1)OCO2)C1CCN(S(=O)(=O)c2ccc(Cl)s2)CC1`, the inhibition result was “inactive”.

The IC50 is the concentration at which inhibition is half-maximal.
